An excerpt weighted towards active compounds, which were near 4.3% of everything screened.
TAAR1 agonist: human TAAR1 agonism; Q96RJ0; CHO RD-HGA16 TAAR1, Fluo-8 calcium fluorescence; vehicle wells 0%, saturating PEA agonist 100%; activation, % at 3 µM; 0.99% of 360,000 active; AID 624467;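 active means activation above the mean activation of all test compounds in the run plus 3 SD, cut at about 38% in these data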
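Test system: RD-HGA16 (CHO) cells co-expressing Gα16 and hTAAR1 / Benchmarks: DMSO vehicle as 0%, PEA at EC100 as 100% / Repeats: no replicates (n 1) / Measure: % activation from peak over basal fluorescence ratio, DMSO-to-PEA scaled / Timing: 17-24 h plating, Fluo-8 75 min 37 °C, 30 min RT / Technique: kinetic Fluo-8 calcium fluorescence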
B2AR ag: agonists of human beta-2 adrenergic receptor inducing internalization | Am2.2-beta2AR cells, FAP receptor internalization, flow cytometry | response, % (no concentration beside the values) | 0.43% of 340,000 active | AID 504454;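 active means response above a set limit, near 3 SD of response in nonfluorescent compounds, cut at about 42% in these data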
MC4R barr agon: activates human MC4R beta-arrestin recruitment; AID 540308; 0.98% of 360,000 active; U2OS MC4R beta-arrestin complementation, luminescence; percent of melanotan II response, DMSO zero; P32245; activation, % at 8.9 µM;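 active means activation above a per-plate cutoff, the mean activation of sample wells on that plate plus 3 SD, cut at about 8% in these data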
Target sequence (P32245 whole entry, looked up): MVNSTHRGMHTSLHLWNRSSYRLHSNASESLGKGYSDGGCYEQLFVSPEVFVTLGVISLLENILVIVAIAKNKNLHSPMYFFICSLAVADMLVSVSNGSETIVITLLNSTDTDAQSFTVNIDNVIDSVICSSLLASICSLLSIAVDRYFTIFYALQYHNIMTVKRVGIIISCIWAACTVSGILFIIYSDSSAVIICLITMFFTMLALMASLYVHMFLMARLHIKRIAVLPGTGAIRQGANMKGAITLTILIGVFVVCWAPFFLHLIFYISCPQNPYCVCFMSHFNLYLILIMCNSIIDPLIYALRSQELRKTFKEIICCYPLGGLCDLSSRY
TAAR1 antagonist: antagonists of human TAAR1; Q96RJ0; CHO RD-HGA16 TAAR1, Fluo-8 calcium fluorescence, antagonist; AID 624466; inhibition, % at 3 µM; 1.5% of 360,000 active;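 active means inhibition above a per-plate cutoff, the mean inhibition of test compounds on that plate plus 3 SD, cut at about 49% in these data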;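 further: 0% = DMSO plus EC80 beta-PEA response and 100% = DMSO alone without agonist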
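Test system: hTAAR1-expressing CHO RD-HGA16 cells, Gα16-coupled; Probe or stimulus: EC80 β-phenethylamine stimulus; Compound dosing: single nominal final test compound concentration of 3 µM; Timing: 140 s kinetic read after compound, 140 s after agonist; Signal: Fluo-8 calcium-sensitive fluorescence; Measure: % inhibition of agonist calcium response; Controls: DMSO and EC80 PEA controls.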
MC4R antag cAMP: antagonists of human melanocortin 4 receptor (MC4R) | MC4R-expressing cells, MTII-stimulated cAMP, LANCE TR-FRET | inhibition, % at 6.5 µM | 0.48% of 360,000 active | AID 540295;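 active means inhibition above its plate's cutoff, the mean of tested wells on that plate plus 3 SD, cut at about 29% in these data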;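 further: 0% = Melanotan II alone and 100% = Melanotan II plus saturating MCL0020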
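Test system: U2OS cells stably expressing human melanocortin 4 receptor (MC4R); also added: Melanotan II challenge; compound: 6.5 µM single dose; timing: 30-min compound preincubation, 1-h Melanotan II challenge, 1-h detection, room temperature; signal: Eu-cAMP/anti-cAMP TR-FRET, emission 671 nm; repeats: one well per compound, no replicates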
m5-HT2A agonist: agonists of mouse serotonin 5-HT2A receptor (HTR2A). activation, % at 7.6 µM. 0.66% of 360,000 active. P35363. CHO-K1 mHTR2A beta-arrestin complementation, luminescence; percent of 30 µM serotonin response;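 active means activation above a run cutoff, the mean activation of all tested compounds plus 3 SD, cut at about 14% in these data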;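 further: 0% = plate median of compound wells and 100% = 30 µM serotonin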
* marks the source's active call; other numbers are inactive results; · = no result shown; ! = a repeat was not active.

SMILES	TAAR1 agonist	B2AR ag	MC4R barr agon	TAAR1 antagonist	MC4R antag cAMP	m5-HT2A agonist
COc1ccc(-c2csc(C(NC(C)=O)c3ccccc3)n2)cn1 (configuration not stated)	3	·	-2	-10	6	4
Cc1ccc(CNC(=O)c2ccc(OCC(C)C)cc2)n1C	-2	5	1	0	-1	6
CC(NC(=O)Nc1ccc(Cl)c(Cl)c1)C(c1ccccc1)N1CCOCC1 (configuration not stated)	57*	14	6	9	11	0
CCCCNc1c(-c2ccc(OC)c(SC(C)CC)c2)nc2cc(C)ccn12 (configuration not stated)	10	25	-2	72*!	23	-9
COC(=O)c1ccc2nc(-c3ccco3)c(Cc3ccsc3)n2c1	1	·	·	-19	·	·
COc1cc(/C=C/c2ccc3cccc(OC)c3n2)c(OC(C)=O)c([N+](=O)[O-])c1	7	13	-2	49*	1	2
CCOC(=O)C1CCCN(C(=S)Nc2ccc(F)cc2)C1 (configuration not stated)	51*	8	0	30	1	-1
Cn1c(=O)c2c(ncn2CC(=O)Nc2nc(-c3ccccc3Cl)cs2)n(C)c1=O	39*	2	-1	19	4	-3
CC1CCN(Cc2c(C(=O)N/N=C/c3cccc(C(F)(F)F)c3)nnn2-c2nonc2N)CC1	-3	-5	5	-32	12	-4
CCc1ccc(OCC(=O)Nc2ccc(S(=O)(=O)N3CCCC3)cc2)c(Br)c1	15	-1	21*	9	14	-2
Cc1cc(=O)oc2cc(OCc3nnc(-c4ccccc4Br)o3)ccc12	43*	2	2	22	12	1
Cc1ccc(OCCNC(=O)C(C)SCC(=O)Nc2ccc(F)cc2)cc1 (configuration not stated)	0	3	-1	6	0	-1
CC1(C(=O)NS(=O)(=O)C2CC2)CCCN(C(=O)c2cccs2)C1 (configuration not stated)	0	·	0	-10	14	0
Cc1cc(NCc2ccccc2)nc2ccccc12	89*	-15	-1	79*	12	-9
O=C(c1ccccc1)c1c2c(cc3sc4ccccc4[n+]13)-c1cccc3cccc-2c13	8	-166	26*	9	-25	8
Cc1onc(-c2ccccc2Cl)c1C(=O)Oc1cc(N)n(S(=O)(=O)c2ccc(F)cc2)n1	5	4	1	14	29*	-6
Cc1cc(-n2c(C)cc(C(=O)COc3cc(F)ccc3[N+](=O)[O-])c2C)no1	18	4	-2	-2	12	13
O=C(COC(=O)c1n[nH]c(=O)c2ccccc12)NC1CCCCC1	2	-3	1	-30	12	3
O=C(O)C1C2C=CC(C2)C1C(=O)NCCCN1CCOCC1 (configuration not stated)	3	-1	0	1	9	3
CCOc1ccc(C(=O)CCc2nc3ccccc3s2)cc1	6	0	0	-12	-1	21*
Cn1cc([N+](=O)[O-])c(C(=O)Nc2nc(-c3ccc(Cl)cc3)cs2)n1	40*	33	3	67*	1	-1
COCCOC(=O)c1c(C)n(C)c2ccc(OC(=O)c3c(OC)cccc3OC)cc12	18	13	-1	49*	5	2
CCOc1ccc(CSC(=N)N)cc1	12	8	1	-5	6	-3
COC(=O)C1=C(O)/C(=C\c2ccc(CNC(=O)C(=O)Nc3ccc(C)c(C)c3)o2)N=C1C	0	70*	1	-13	1	0
CC(O)CNc1nc2ccccc2n1-c1ncnc2sc3c(c12)CCC3 (configuration not stated)	2	-10	1	22	-5	18*
SMILES	TAAR1 agonist	B2AR ag	MC4R barr agon	TAAR1 antagonist	MC4R antag cAMP	m5-HT2A agonist
Cc1noc(C)c1COc1ccc(C(=O)OCC(=O)N2c3ccccc3NC(=O)C2(C)C)cc1	31	39	-1	67*	0	-7
CC(C)c1ccc(CN2CCC(Oc3ccc(C(=O)N4CCCC4)cc3)CC2)cc1	1	4	-2	-14	14	-5
COc1ccc(N2CCN(c3cncc(C)n3)CC2)cc1	3	·	-1	-8	-1	12
O=C(Cc1csc(N2CCOCC2)n1)N/N=C/c1ccc(O)c(O)c1O	4	46*	-2	-3	-8	-2
CCOC(=O)C1=NN(C(=O)Cc2ccccc2)C(O)(c2ccc(Cl)cc2)C1 (configuration not stated)	11	13	3	-24	10	0
COc1ccccc1C1(O)CCN(CC(=O)Nc2nc(-c3ccccc3)cs2)CC1	6	0	-1	53*	14	-3
CC(=O)NC(c1cccc(F)c1)c1nc(-c2ccc(N(C)C)cc2)cs1 (configuration not stated)	1	·	-1	-5	2	-5
Cc1c(Br)c([N+](=O)[O-])nn1CC(=O)NCc1ccccc1	-4	-4	-2	5	1	1
CS(=O)(=O)c1nc(S(=O)(=O)c2ccc(Cl)cc2)c(NCCCN2CCOCC2)s1	2	-6	1	9	-4	1
Cc1ccc(-c2cc(C(=O)Nc3cccc(S(=O)(=O)N(C)C)c3)c3ccccc3n2)o1	29	7	-2	58*	8	-5
O=C(NCCN1CCC(Cc2ccccc2)CC1)C1CCCN(S(=O)(=O)c2cnc[nH]2)C1 (configuration not stated)	5	-7	-1	-5	0	-7
Cc1c(NC(=O)c2cccnc2Cl)c(=O)n(-c2ccccc2)n1C	·	-8	0	·	10	-3
COc1cc2[nH]c3c(Cl)ncnc3c2cc1OC	1	-33	-3	-10	-16	4
Cc1ccc(N2C(=O)N(CC(=O)Nc3ccc([N+](=O)[O-])cc3)C(=O)C2C)cc1 (configuration not stated)	0	21	-3	-14	10	-7
CC(C)n1cc(CN2CCCC(C(=O)Nc3cccc(-c4cc5ccccc5[nH]4)c3)C2)cn1 (configuration not stated)	40*	30	1	35	3	-7
O=CNc1cc(-c2ccc(C(=O)NC3CC3)cc2)cn2c(-c3ccccc3)cnc12	7	·	6	32	7	11
COC(=O)CC(NC(=O)Nc1ccccc1F)c1ccc2c(c1)OCO2 (configuration not stated)	1	1	-2	6	7	0
OCC1(CCCc2ccccc2)CCN(C2CCSCC2)CC1	5	7	2	0	7	1
COc1cn(-c2ccccc2)nc1C(=O)OCC(=O)Nc1ccc(C)c(C)c1	6	-16	3	3	-5	-2
CC(/C=N/Nc1nc2ccccc2[nH]1)=C\c1ccccc1	40*	-18	-1	38	-3	-4

Screens as filed in PubChem BioAssay.
